In ChEMBL document CHEMBL2390859, “Solid phase synthesis and biological evaluation of probestin as an angiogenesis inhibitor” (Bioorg Med Chem Lett, 2013):
The source made the active and inactive calls.

Key:
MDA-MB-435 [1] = test: Antiangiogenic activity in human MDA-MB-435 cells xenografted in chicken embryo chorioallantoic membrane assessed as inhibition of blood vessel formation at 20 mg/kg measured after 2 days; format: functional, organism-based; set-up: dose 20 mg/kg
Procedure, shortened: (§1)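 Under the vascularized CAM of 10-day-old chicken embryos, 500,000 human breast carcinoma MDA-MB-435 cells were implanted. Embryos were dosed systemically with 20 mg/kg on days one and two. Tumor growth and vascularity were assessed, with 8–10 separate CAMs per group.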

MDA-MB-435 [2] = test: Antitumor activity against human MDA-MB-435 cells xenografted in chicken embryo chorioallantoic membrane assessed as inhibition of tumor volume at 20 mg/kg measured after 2 days; format: functional, organism-based; set-up: dose 20 mg/kg; procedure, shortened: as §1
Gallus gallus [3] = test: Antiangiogenic activity in chicken embryo chorioallantoic membrane assessed as inhibition of VEGF-induced blood vessel formation at 25 uM applied topically to filter paper surface after 48 hrs by stereo microscopic analysis; format: functional, tissue-based
Procedure, shortened: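 CAM of 10-day-old chicken embryos; angiogenesis induced with filter discs soaked in VEGF, test agent applied alongside. 8–10 separate CAMs per group.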

Gallus gallus [4] = species: Gallus gallus; settings: Chorioallantoic membrane, 10 uM
[5] = Toxicity in ip dosed BalbC mouse assessed as body weight loss administered 3 times per week measured over 6 weeks; format: organism-based; settings: in vivo
Procedure, shortened: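 Female BalbC mice, 10 weeks old and healthy, in groups of four, dosed ip at 50, 100, 200 and 300 mg/kg three times weekly. Body weight was tracked over 6 weeks, with observation for acute distress during the first 96 h after injection. MTD was defined as significant weight loss over 6 weeks (P <0.05, one-way ANOVA with Neuman–Keuls post test).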

[6] = Toxicity in chicken embryo chorioallantoic membrane assessed as effect on blood vessel at 10 uM applied topically to filter paper surface after 48 hrs by stereo microscopic analysis; format: tissue-based, Gallus gallus; settings: in vivo
Mus musculus = test: Toxicity in BalbC mouse assessed as body weight loss at 50 to 200 mg/kg, ip administered 3 times per week measured over 6 weeks; format: organism-based; set-up: dose 50-200 mg/kg, route intraperitoneal; settings: in vivo, 1008 h
Procedure, shortened: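 Healthy female BalbC mice, 10 weeks old, in groups of four, dosed intraperitoneally at 50, 100, 200 or 300 mg/kg three times weekly. Weights were tracked over 6 weeks and acute distress was watched for during the first 96 h. Significant weight loss over 6 weeks (P <0.05, one-way ANOVA with Neuman–Keuls post test) was the MTD criterion.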

[7] = Acute toxicity in ip dosed CDF mouse; format: organism-based; settings: in vivo

CCN(CC)CCNC(=O)c1c(C)[nH]c(/C=C2\C(=O)Nc3ccc(F)cc32)c1C
inhibition (MDA-MB-435 [1]): Active
inhibition (MDA-MB-435 [2]): Active
inhibition (Gallus gallus [3]): Active

CC(C)C[C@H](NC(=O)[C@@H](O)[C@H](N)Cc1ccccc1)C(=O)N1CCC[C@H]1C(=O)N1CCC[C@H]1C(=O)O [PROBESTIN]
inhibition (Gallus gallus [4]): Active
inhibition (MDA-MB-435 [1]): Active
MTD at 1008 h [5]: 300 mg/kg
inhibition (MDA-MB-435 [2]): Active
Activity [6]: Non-toxic
Activity (Mus musculus): Non-toxic
LD50 [7]: > 250 mg/kg

CC(C)C[C@H](NC(=O)[C@@H](O)[C@H](N)Cc1ccccc1)C(=O)O
inhibition (MDA-MB-435 [1]): Active
inhibition (MDA-MB-435 [2]): Active
